Results from PubChem BioAssay.
Inconclusive results are not listed.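 How the source made its calls, unless noted: active means viability increase at or above a cutoff of the median across tested compounds plus 3 SD (cut at about 8.5% in these data, passing the limit was not always enough); inconclusive means some gains above the cutoff, reason not given; inactive means the rest.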

Columns and labels:
[1] = S. cerevisiae growth inhibition in permissive medium (OD615), pilot counter-assay for S. cerevisiae lifespan shortening project, permissive growth control (AID 705;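 active means growth inhibition above 25% in both replicates, a cutoff set 3 SD above the mean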); details: OD615, 24 h, at 10 µM, stronger effect = higher value
Outline: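 System – S. cerevisiae with engineered DeaD lifespan system · Buffer or medium – SC raffinose/galactose permissive medium · Schedule – cells pre-grown 4 h, then 24 h compound exposure, 30 °C humidified · Technique – culture turbidity as optical density at 615 nm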

[2] = S. cerevisiae growth inhibition in restrictive medium, OD615, pilot screen, restrictive growth control, yeast lifespan reduction project (AID 706;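 active means growth inhibition above a set limit, 3 SD over mean compound inhibition, in both replicates, cut at about 43% in these data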;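 further: modified DeaD lifespan yeast strain shifted to restrictive glucose medium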); details: OD615, 48 h, at 10 µM, stronger effect = higher value
Outline: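 Material: engineered S. cerevisiae DeaD strain / Medium: glucose-based CSMM-D restrictive medium / Compound: single dose of 10 µM compound final, 0.25% DMSO / Timing: 4 h pre-incubation, 48 h exposure at 30 °C / Technique: OD615 absorbance reading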

[3] = doxorubicin toxicity protection in MRP-1 cells – H69AR cells, CellTiter-Glo, duplicate, MRP-1 activator project, pilot screen (AID 807); details: H69AR viability with doxorubicin, CellTiter-Glo luminescence; at 10 µM; stronger effect = higher value;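 further: compound pretreatment 18-22 h then 72 h combined with doxorubicin; 0% = doxorubicin alone and 100% = vehicle without doxorubicin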
[4] = viability of HCT116 without oncogenic beta-catenin – human colon tumor cells, pilot screen (AID 823;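 active means cell viability at or below a set limit in both duplicate runs, the limit being the all-compound median minus 4 SD, cut at about 23% in these data, passing the limit was not always enough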;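 further: 0% = wells killed by 20 µM Hyamine and 100% = untreated DMSO cell wells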); details: HCT116 beta-catenin knockout viability, CellTiter-Glo, 60 h; at 10 µM; stronger effect = lower value
[5] = viability of PTEN-null HCT116 cells – cell-based, HCT116 clonal line, CellTiter-Glo, pilot screen (AID 824;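 active means viability at or below 27.92% in each of two runs, the all-compound median minus 4 SD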;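 further: 0% = 20 µM Hyamine control and 100% = vehicle cell control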); details: HCT116 PTEN-deleted viability, 60 h, at 10 µM, stronger effect = lower value
[6] = RAM pathway blockade in budding yeast – dse1pr::URA3 reporter, 5-FOA selection, pilot screen (AID 869;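 active means inhibition over a set limit, the all-compound mean plus 3 SD, in both replicate runs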;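 further: 0% = DMSO wells with no growth and 100% = 10 µM 1-NA-PP1 with full growth; RAM network block rescues cells from 5-FOA so hits raise OD615 growth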); details: S. cerevisiae dse1pr::URA3 5-FOA growth, OD615, 2 d; at 10 µM; stronger effect = higher value; strain carries analog-sensitive mutant Cbk1 kinase
[7] = RAM signaling pathway blockade in yeast – S. cerevisiae, Pdr1DBD-CYC8 efflux-inhibited sensitized strain, primary screen (AID 1298;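 active means RAM network inhibition above 8.4% in each of two replicates, 3 SD over the compound average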;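 further: 0% = DMSO untreated cells without growth and 100% = 10 µM 1-NA-PP1 full growth; higher means more yeast growth rescued from 5-FOA killing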); details: S. cerevisiae cbk1-as DSE1-URA3 strain, 5-FOA growth OD615, 2 d; at 50 µM; stronger effect = higher value

O=C(CSc1nc2c(cnn2-c2ccc(F)cc2)c(=O)[nH]1)N1CCCCCC1
inactive: growth inhibition [1] -3.72% | growth inhibition [2] -9.65% | viability increase [3] -3.34% | viability [4] 94.2% | viability [5] 93% | inhibition [6] 1.53% | RAM network inhibition [7] -0.11%

CC1(C)CC(=O)C(=CN2CCN(C(=O)c3ccco3)CC2)C(=O)C1
inactive: growth inhibition [1] -20.6% | growth inhibition [2] -9.23% | viability increase [3] 0.72% | viability [4] 100% | viability [5] 90.3% | inhibition [6] 2.93% | RAM network inhibition [7] 3.19%

O=C(COc1ccc(Cl)cc1)Nc1nnc(-c2ccc3c(c2)CCCC3)o1
inactive: growth inhibition [1] -12.6% | growth inhibition [2] -12.9% | viability increase [3] -1.94% | viability [4] 101% | viability [5] 96.5% | inhibition [6] 3.45% | RAM network inhibition [7] 1.21%

O=C(O)c1cccc2c1C(=O)N(C1CCCCC1)C2
inactive: growth inhibition [1] -18.8% | growth inhibition [2] -5.79% | viability increase [3] -1.27% | viability [4] 104% | viability [5] 98.3% | inhibition [6] 1.97% | RAM network inhibition [7] 6.19%

OCCCc1nc2n(n1)C(c1ccccc1)C=C(c1ccccc1)N2 (stereo not drawn)
inactive: growth inhibition [1] -7.07% | growth inhibition [2] 1.69% | viability increase [3] -2.67% | viability [4] 97.1% | viability [5] 89.1% | inhibition [6] 0.59% | RAM network inhibition [7] 0.53%

CCOC(=O)CN1Cc2cccc(C(=O)O)c2C1=O
inactive: growth inhibition [1] -13.8% | growth inhibition [2] -18.1% | viability increase [3] -0.75% | viability [4] 95.6% | viability [5] 96.3% | inhibition [6] 0.535% | RAM network inhibition [7] 1.31%

CCOc1cccc(NC(=O)Cc2cccs2)c1
inactive: growth inhibition [1] -8.74% | growth inhibition [2] -0.895% | viability increase [3] -1.86% | viability [4] 94.1% | viability [5] 84.6% | inhibition [6] 1.06% | RAM network inhibition [7] 4.72%

c1csc(CCNc2ncnc3sc4c(c23)CCC4)c1
inactive: growth inhibition [1] -5.19% | growth inhibition [2] 13.9% | viability increase [3] -5.93% | viability [4] 39.9% | viability [5] 50.1% | inhibition [6] 0.385% | RAM network inhibition [7] -0.9%

COc1ccccc1CNC(=O)c1cnc2ccccn2c1=O
inactive: growth inhibition [1] -6.47% | growth inhibition [2] 8.2% | viability increase [3] -0.15% | viability [4] 97.8% | viability [5] 90.5% | inhibition [6] 0.36% | RAM network inhibition [7] 2.45%

O=C(NC1CCCCCC1)C1CCCN1S(=O)(=O)c1cccc2cccnc12 (stereo not drawn)
inactive: growth inhibition [1] -10.1% | growth inhibition [2] -8% | viability increase [3] -0.87% | viability [4] 90.9% | viability [5] 92.1% | inhibition [6] 0.69% | RAM network inhibition [7] 3.74%

COc1ccccc1N(CC(O)CN1C(=O)NC(C)(C)C1=O)S(=O)(=O)c1ccc(C)cc1 (stereo not drawn)
inactive: growth inhibition [1] -7.72% | growth inhibition [2] -4.29% | viability increase [3] -0.66% | viability [4] 101% | viability [5] 99.9% | inhibition [6] 1.41% | RAM network inhibition [7] 5.03%

CN(C)CCNC(=O)c1cc2cc(Br)ccc2oc1=O
inactive: growth inhibition [1] -22.2% | growth inhibition [2] -8.59% | viability increase [3] -2.26% | viability [4] 81.6% | viability [5] 84.5% | inhibition [6] 0.755% | RAM network inhibition [7] 2.26%

O=C(NCc1cccnc1)NC1(C(F)(F)F)Oc2ccc(Cl)cc2O1 (stereo not drawn)
inactive: growth inhibition [1] -2.96% | growth inhibition [2] -8.97% | viability increase [3] -6.19% | viability [4] 52.6% | viability [5] 58.7% | inhibition [6] 0.4% | RAM network inhibition [7] 0.63%

Cc1cc(C)n2nc(S(=O)(=O)N(CC(C)C)CC(C)C)nc2n1
inactive: growth inhibition [1] 3.3% | growth inhibition [2] 3.41% | viability increase [3] -1.13% | viability [4] 104% | viability [5] 94.2% | inhibition [6] 1.08% | RAM network inhibition [7] 0.22%

O=C(Nc1ccc(Cl)c(Cl)c1)c1ccncc1
inactive: growth inhibition [1] -19.8% | growth inhibition [2] -34.8% | viability increase [3] -1.27% | viability [4] 101% | viability [5] 90.6% | inhibition [6] 0.83% | RAM network inhibition [7] 2.47%

CC1=C(C(N)=O)C(c2cccc(O)c2)n2nc(CCCO)nc2N1 (stereo not drawn)
inactive: growth inhibition [1] -9.85% | growth inhibition [2] -1.35% | viability increase [3] -1.07% | viability [4] 101% | viability [5] 104% | inhibition [6] 2.02% | RAM network inhibition [7] 2.87%

CCN=C(Nc1ccc2c(c1)OCO2)SC1CC(=O)N(c2ccccc2F)C1=O (stereo not drawn)
inactive: growth inhibition [1] -4.17% | growth inhibition [2] -8.21% | viability increase [3] -1.9% | viability [4] 97% | viability [5] 95.9% | inhibition [6] 3.15% | RAM network inhibition [7] 10.8%

COC(=O)C1C2C=CC3(CN(c4cccc(Cl)c4)C(=O)C13)O2 (stereo not drawn)
inactive: growth inhibition [1] -11.2% | growth inhibition [2] -8.25% | viability increase [3] -1.38% | viability [4] 107% | viability [5] 99.5% | inhibition [6] 1.06% | RAM network inhibition [7] 5.74%

Cc1ccc(OCCSc2cc(C)nc(N)n2)cc1
inactive: growth inhibition [1] -3.51% | growth inhibition [2] -3.22% | viability increase [3] 0.4% | viability [4] 95.6% | viability [5] 96% | inhibition [6] 1.12% | RAM network inhibition [7] 0.05%

Cc1ccc(-n2nnc3c(=O)n(CC(=O)OCc4ccccc4)cnc32)cc1
inactive: growth inhibition [1] -3.74% | growth inhibition [2] -5.4% | viability increase [3] -2.06% | viability [4] 92.6% | viability [5] 91.1% | inhibition [6] 2.02% | RAM network inhibition [7] 6.18%

Cc1ccccc1-c1nnc(-c2ccc(Cl)cc2)o1
inactive: growth inhibition [1] -18.7% | growth inhibition [2] -20.9% | viability increase [3] -6.28% | viability [4] 77.9% | viability [5] 64.8% | inhibition [6] 4.19% | RAM network inhibition [7] 6.89%

CCOc1ccc(C2CC(c3cccc(C)c3)n3nc(N)nc3N2)cc1 (stereo not drawn)
inactive: growth inhibition [1] 2.79% | growth inhibition [2] 11.8% | viability increase [3] -0.49% | viability [4] 91.7% | viability [5] 83.2% | inhibition [6] 1.02% | RAM network inhibition [7] 2.03%

O=C(Nc1ccncc1)c1ccccc1F
inactive: growth inhibition [1] -0.355% | growth inhibition [2] 0.36% | viability increase [3] -3.04% | viability [4] 94.3% | viability [5] 98% | inhibition [6] 1.06% | RAM network inhibition [7] 0.96%

CCOC(=O)Cc1c(C)nc2c(-c3ccccc3)c[nH]n2c1=O
inactive: growth inhibition [1] -9.38% | growth inhibition [2] -14.3% | viability increase [3] -5.95% | viability [4] 76.8% | viability [5] 76.5% | inhibition [6] 1.96% | RAM network inhibition [7] 10.5%
